Laboratory results taken from ChEMBL document CHEMBL4715736, “Identification of anticancer agents based on the thieno[2,3-b]pyridine and 1H-pyrazole molecular scaffolds” (2016).

Key:
Assay type in all cases: functional
Settings in all cases: read-out: Activity
K562 = experiment: Growth inhibition of human K562 cells assessed as cell growth at 10 uM incubated for 48 hrs by sulforhodamine B assay relative to control
Outline: (§1)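 Submitted to the NCI Developmental Therapeutics Program for the NCI60 human tumour cell line panel. First screen at a single 10 µM concentration. Read-out is growth relative to untreated control cells set at 100%.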

RPMI-8226 = experiment: Growth inhibition of human RPMI-8226 cells assessed as cell growth at 10 uM incubated for 48 hrs by sulforhodamine B assay relative to control
Outline: (§2)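 Run by the NCI Developmental Therapeutics Program as part of its 60-line human tumour panel. Each compound tested at a single 10 µM dose. Growth expressed as % relative to untreated control cells (100%).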

SR = experiment: Growth inhibition of human SR cells assessed as cell growth at 10 uM incubated for 48 hrs by sulforhodamine B assay relative to control; outline: as §2
A549 = experiment: Growth inhibition of human A549/ATCC cells assessed as cell growth at 10 uM incubated for 48 hrs by sulforhodamine B assay relative to control
Outline: (§3)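 NCI Developmental Therapeutics Program NCI60 panel. Compounds that were active in the 10 µM one-dose screen went on to dose–response testing. Growth at each concentration is expressed relative to untreated control (100%). GI50 (concentration giving 50% of maximal inhibition of proliferation) and TGI (concentration giving total growth inhibition) were derived from the curves.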

NCI-H226 = experiment: Growth inhibition of human NCI-H226 cells assessed as cell growth at 10 uM incubated for 48 hrs by sulforhodamine B assay relative to control; outline: as §1
NCI-H23 = experiment: Growth inhibition of human NCI-H23 cells assessed as cell growth at 10 uM incubated for 48 hrs by sulforhodamine B assay relative to control; outline: as §1
NCI-H322M = experiment: Growth inhibition of human NCI-H322M cells assessed as cell growth at 10 uM incubated for 48 hrs by sulforhodamine B assay relative to control; outline: as §1
COLO 205 = experiment: Growth inhibition of human COLO 205 cells assessed as cell growth at 10 uM incubated for 48 hrs by sulforhodamine B assay relative to control; outline: as §3
HCC 2998 = experiment: Growth inhibition of human HCC 2998 cells assessed as cell growth at 10 uM incubated for 48 hrs by sulforhodamine B assay relative to control; outline: as §3
HCT-116 = experiment: Growth inhibition of human HCT-116 cells assessed as cell growth at 10 uM incubated for 48 hrs by sulforhodamine B assay relative to control; outline: as §1
KM12 = experiment: Growth inhibition of human KM12 cells assessed as cell growth at 10 uM incubated for 48 hrs by sulforhodamine B assay relative to control; outline: as §1
SW-620 = experiment: Growth inhibition of human SW-620 cells assessed as cell growth at 10 uM incubated for 48 hrs by sulforhodamine B assay relative to control; outline: as §2
SF-268 = experiment: Growth inhibition of human SF-268 cells assessed as cell growth at 10 uM incubated for 48 hrs by sulforhodamine B assay relative to control; outline: as §2
SF-295 = experiment: Growth inhibition of human SF-295 cells assessed as cell growth at 10 uM incubated for 48 hrs by sulforhodamine B assay relative to control; outline: as §2
SNB-19 = experiment: Growth inhibition of human SNB-19 cells assessed as cell growth at 10 uM incubated for 48 hrs by sulforhodamine B assay relative to control; outline: as §2
U-251 = experiment: Growth inhibition of human U-251 cells assessed as cell growth at 10 uM incubated for 48 hrs by sulforhodamine B assay relative to control; outline: as §2
LOX IMVI = experiment: Growth inhibition of human LOX IMVI cells assessed as cell growth at 10 uM incubated for 48 hrs by sulforhodamine B assay relative to control; outline: as §1
Malme-3M = experiment: Growth inhibition of human Malme-3M cells assessed as cell growth at 10 uM incubated for 48 hrs by sulforhodamine B assay relative to control; outline: as §1
M14 = experiment: Growth inhibition of human M14 cells assessed as cell growth at 10 uM incubated for 48 hrs by sulforhodamine B assay relative to control; outline: as §1
MDA-MB-435 = experiment: Growth inhibition of human MDA-MB-435 cells assessed as cell growth at 10 uM incubated for 48 hrs by sulforhodamine B assay relative to control; outline: as §1
SK-MEL-28 = experiment: Growth inhibition of human SK-MEL-28 cells assessed as cell growth at 10 uM incubated for 48 hrs by sulforhodamine B assay relative to control; outline: as §2
SK-MEL-5 = experiment: Growth inhibition of human SK-MEL-5 cells assessed as cell growth at 10 uM incubated for 48 hrs by sulforhodamine B assay relative to control; outline: as §2
UACC-62 = experiment: Growth inhibition of human UACC-62 cells assessed as cell growth at 10 uM incubated for 48 hrs by sulforhodamine B assay relative to control; outline: as §2
IGROV-1 = experiment: Growth inhibition of human IGROV-1 cells assessed as cell growth at 10 uM incubated for 48 hrs by sulforhodamine B assay relative to control; outline: as §1
OVCAR-3 = experiment: Growth inhibition of human OVCAR-3 cells assessed as cell growth at 10 uM incubated for 48 hrs by sulforhodamine B assay relative to control; outline: as §2
OVCAR-4 = experiment: Growth inhibition of human OVCAR-4 cells assessed as cell growth at 10 uM incubated for 48 hrs by sulforhodamine B assay relative to control; outline: as §2
OVCAR-5 = experiment: Growth inhibition of human OVCAR-5 cells assessed as cell growth at 10 uM incubated for 48 hrs by sulforhodamine B assay relative to control; outline: as §2
OVCAR-8 = experiment: Growth inhibition of human OVCAR-8 cells assessed as cell growth at 10 uM incubated for 48 hrs by sulforhodamine B assay relative to control; outline: as §2
A498 = experiment: Growth inhibition of human A498 cells assessed as cell growth at 10 uM incubated for 48 hrs by sulforhodamine B assay relative to control; outline: as §3
ACHN = experiment: Growth inhibition of human ACHN cells assessed as cell growth at 10 uM incubated for 48 hrs by sulforhodamine B assay relative to control
Outline: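 NCI Developmental Therapeutics Program NCI60 human tumour cell line panel, one-dose primary screen with every compound at 10 µM. Growth is expressed as % of untreated control cells (100%).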

RXF 393 = experiment: Growth inhibition of human RXF 393 cells assessed as cell growth at 10 uM incubated for 48 hrs by sulforhodamine B assay relative to control; outline: as §2
SN12C = experiment: Growth inhibition of human SN12C cells assessed as cell growth at 10 uM incubated for 48 hrs by sulforhodamine B assay relative to control; outline: as §2
UO-31 = experiment: Growth inhibition of human UO-31 cells assessed as cell growth at 10 uM incubated for 48 hrs by sulforhodamine B assay relative to control; outline: as §2
PC-3 = experiment: Growth inhibition of human PC-3 cells assessed as cell growth at 10 uM incubated for 48 hrs by sulforhodamine B assay relative to control; outline: as §2
MDA-MB-468 = experiment: Growth inhibition of human MDA-MB-468 cells assessed as cell growth at 10 uM incubated for 48 hrs by sulforhodamine B assay relative to control; outline: as §1

`COc1ccc(S(=O)(=O)n2ccc(-c3ccc(OC(C)C)cc3)n2)cc1` gave a growth at 10 µM (K562) of 53.6%, a growth at 10 µM (RPMI-8226) of 70.7% and a growth at 10 µM (SR) of 75.7%. For the same compound, the growth at 10 µM (A549) was 86%, the growth at 10 µM (NCI-H226) was 78.8% and the growth at 10 µM (NCI-H23) was 83.8%. For the same compound, the growth at 10 µM (NCI-H322M) was 99.3%, the growth at 10 µM (COLO 205) was 111% and the growth at 10 µM (HCC 2998) was 103%. The growth at 10 µM (HCT-116) was 79%, the growth at 10 µM (KM12) was 92% and the growth at 10 µM (SW-620) was 86.3%. The growth at 10 µM (SF-268) was 100%, the growth at 10 µM (SF-295) was 90% and the growth at 10 µM (SNB-19) was 100%. It also gave a growth at 10 µM (U-251) of 95.3%, a growth at 10 µM (LOX IMVI) of 94.1% and a growth at 10 µM (Malme-3M) of 107%. The growth at 10 µM (M14) was 84.5%, the growth at 10 µM (MDA-MB-435) was 94.6% and the growth at 10 µM (SK-MEL-28) was 95.3%. It also gave a growth at 10 µM (SK-MEL-5) of 91.9%, a growth at 10 µM (UACC-62) of 64.1% and a growth at 10 µM (IGROV-1) of 91%. The growth at 10 µM (OVCAR-3) was 90.4%, the growth at 10 µM (OVCAR-4) was 67.7% and the growth at 10 µM (OVCAR-5) was 80.7%. It also gave a growth at 10 µM (OVCAR-8) of 94.6%, a growth at 10 µM (A498) of 48.5% and a growth at 10 µM (ACHN) of 95.8%. The growth at 10 µM (RXF 393) was 100%, the growth at 10 µM (SN12C) was 90.6% and the growth at 10 µM (UO-31) was 76.4%. It also gave a growth at 10 µM (PC-3) of 73.2% and a growth at 10 µM (MDA-MB-468) of 68.7%.
